Measured values published in ChEMBL document CHEMBL1208661, “Synthesis, characterization, in vitro and molecular docking studies of new 2,5-dichloro thienyl substituted thiazole derivatives for antimicrobial properties” (2010).
Values after ≈ are worked out from the molar mass of the structure shown. Active and inactive are the calls of the source. No cut-off for these calls is given here.

How the values were obtained:
Aspergillus fumigatus [1] = assay: Antifungal activity against Aspergillus fumigatus NCIM 902 after 3 to 4 days by serial plate dilution method; format: functional
Method in brief: (§1)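 Sabouraud agar was used (peptone, D-glucose and agar in water, pH 5.7). Plates were lawned with a saline spore suspension and dried at 37 °C for 1 h. Wells were punched in the agar and filled with compound in DMSO, with a DMSO solvent control. Plates were run in triplicate at 37 °C for 3–4 days.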

Talaromyces marneffei [2] = assay: Antifungal activity against recultured Penicillium marneffei after 3 to 4 days by serial plate dilution method; format: functional; method in brief: as §1
[3] = test system: Trichophyton mentagrophytes; assay: Antifungal activity against recultured Trichophyton mentagrophytes after 3 to 4 days by serial plate dilution method; format: functional; method in brief: as §1
Aspergillus flavus [4] = assay: Antifungal activity against Aspergillus flavus NCIM 524 after 3 to 4 days by serial plate dilution method; format: functional; method in brief: as §1
Klebsiella pneumoniae = assay: Antibacterial activity against Klebsiella pneumoniae after 24 hrs by disc diffusion method; format: functional
Method in brief: (§2)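 Paper discs (6.25 mm, Whatman No. 1) were dry-heat sterilized at 140 °C for 1 h. Test compounds were made up at different concentrations in dimethylformamide and loaded onto batches of 100 discs, using 1 ml holding 100 times the per-disc amount. Discs were placed in triplicate on nutrient agar seeded with fresh bacteria.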

Pseudomonas aeruginosa = assay: Antibacterial activity against Pseudomonas aeruginosa after 24 hrs by disc diffusion method; format: functional; method in brief: as §2
Aspergillus fumigatus [5] = assay: Antifungal activity against Aspergillus fumigatus NCIM 902 at 10 ug/ml after 3 to 4 days by serial plate dilution method; format: functional, organism-based; method in brief: as §1
Escherichia coli = assay: Antibacterial activity against Escherichia coli after 24 hrs by disc diffusion method; format: functional; method in brief: as §2
Staphylococcus aureus = assay: Antibacterial activity against Staphylococcus aureus Smith after 24 hrs by disc diffusion method; format: functional; method in brief: as §2
Aspergillus flavus [6] = assay: Antifungal activity against Aspergillus flavus NCIM 524 at 10 ug/ml after 3 to 4 days by serial plate dilution method; format: functional, organism-based; method in brief: as §1
[7] = test system: Trichophyton mentagrophytes; assay: Antifungal activity against recultured Trichophyton mentagrophytes at 10 ug/ml after 3 to 4 days by serial plate dilution method; format: functional, organism-based; method in brief: as §1
Talaromyces marneffei [8] = assay: Antifungal activity against recultured Penicillium marneffei at 10 ug/ml after 3 to 4 days by serial plate dilution method; format: functional, organism-based; method in brief: as §1

SMILES	MIC (Aspergillus fumigatus [1]) [µg/mL]	MIC (Talaromyces marneffei [2]) [µg/mL]	MIC [3] [µg/mL]	MIC (Aspergillus flavus [4]) [µg/mL]	MIC (Klebsiella pneumoniae)	MIC (Pseudomonas aeruginosa)	MIC (Aspergillus fumigatus [5])	MIC (Escherichia coli)	MIC (Staphylococcus aureus) [µg/mL]	MIC (Aspergillus flavus [6])	MIC [7]	MIC (Talaromyces marneffei [8])
COc1ccccc1-c1nc(-c2cc(Cl)sc2Cl)cs1		12.5 (≈ 36.5 µM)	12.5 (≈ 36.5 µM)	100 (≈ 292 µM)	100 µg/mL (≈ 292 µM)	12.5 µg/mL (≈ 36.5 µM)	inactive	6.25 µg/mL (≈ 18.3 µM)	6.25 (≈ 18.3 µM)			
CC1(C)S[C@@H]2[C@H](NC(=O)[C@H](N)c3ccccc3)C(=O)N2[C@H]1C(=O)O [AMPICILLIN]					< 6.25 µg/mL	< 6.25 µg/mL		< 6.25 µg/mL	< 6.25			
Fc1ccccc1-c1nc(-c2cc(Cl)sc2Cl)cs1					inactive	inactive	inactive	inactive	100 (≈ 303 µM)	inactive	inactive	inactive

Continued, values first:

MIC (Aspergillus fumigatus [1]) [µg/mL]	MIC (Talaromyces marneffei [2]) [µg/mL]	MIC [3] [µg/mL]	MIC (Aspergillus flavus [4]) [µg/mL]	MIC (Klebsiella pneumoniae)	MIC (Pseudomonas aeruginosa)	MIC (Aspergillus fumigatus [5])	MIC (Escherichia coli)	MIC (Staphylococcus aureus) [µg/mL]	MIC (Aspergillus flavus [6])	MIC [7]	MIC (Talaromyces marneffei [8])	SMILES
< 6.25	< 6.25	< 6.25	< 6.25									C[C@@H]1[C@H](O)[C@@H](C)/C=C/C=C/C=C/C=C/C=C/C=C/C=C/[C@H](O[C@@H]2O[C@H](C)[C@@H](O)[C@H](N)[C@@H]2O)C[C@@H]2O[C@](O)(C[C@@H](O)C[C@@H](O)[C@H](O)CC[C@@H](O)C[C@@H](O)CC(=O)O[C@H]1C)C[C@H](O)[C@H]2C(=O)O [AMPHOTERICIN B]
6.25 (≈ 24.9 µM)	12.5 (≈ 49.8 µM)	12.5 (≈ 49.8 µM)	6.25 (≈ 24.9 µM)	12.5 µg/mL (≈ 49.8 µM)	12.5 µg/mL (≈ 49.8 µM)		6.25 µg/mL (≈ 24.9 µM)	6.25 (≈ 24.9 µM)				Nc1nc(-c2cc(Cl)sc2Cl)cs1
12.5 (≈ 34.4 µM)	6.25 (≈ 17.2 µM)	6.25 (≈ 17.2 µM)	6.25 (≈ 17.2 µM)	6.25 µg/mL (≈ 17.2 µM)	12.5 µg/mL (≈ 34.4 µM)		12.5 µg/mL (≈ 34.4 µM)	6.25 (≈ 17.2 µM)				Clc1cc(-c2csc(-c3cccc4cccnc34)n2)c(Cl)s1
				inactive	100 µg/mL (≈ 319 µM)	inactive	inactive	100 (≈ 319 µM)	inactive	inactive	inactive	Clc1cc(-c2csc(-c3cccnc3)n2)c(Cl)s1
